Experimental data taken from ChEMBL document CHEMBL5143731, “N-Acylamino Saccharin as an Emerging Cysteine-Directed Covalent Warhead and Its Application in the Identification of Novel FBPase Inhibitors toward Glucose Reduction” (J Med Chem, 2022).
The source made the active and inactive calls. No cut-off for these calls is given here.

Columns and labels:
[1] = Half life of the compound in buffer; type: physicochemical
Procedure, shortened: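 Electrophile (20 μmol) incubated at 37 °C either in pH 7.4 buffer, or in DMSO-d6/D2O (5:1), with or without glutathione. Decay followed by 1H NMR kinetics. First-order rate constant kpseudo-1st taken from ln[electrophile] versus time; t1/2 = 0.693/(60×k), in min.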

[2] = biological target: T1, Fructose-1,6-bisphosphatase 1 (Homo sapiens, UniProt P09467); test: Inhibition of human FBPase expressed Escherichia coli BL21 in by malachite green dye based spectrophotometry
T1 sequence (P09467 whole entry): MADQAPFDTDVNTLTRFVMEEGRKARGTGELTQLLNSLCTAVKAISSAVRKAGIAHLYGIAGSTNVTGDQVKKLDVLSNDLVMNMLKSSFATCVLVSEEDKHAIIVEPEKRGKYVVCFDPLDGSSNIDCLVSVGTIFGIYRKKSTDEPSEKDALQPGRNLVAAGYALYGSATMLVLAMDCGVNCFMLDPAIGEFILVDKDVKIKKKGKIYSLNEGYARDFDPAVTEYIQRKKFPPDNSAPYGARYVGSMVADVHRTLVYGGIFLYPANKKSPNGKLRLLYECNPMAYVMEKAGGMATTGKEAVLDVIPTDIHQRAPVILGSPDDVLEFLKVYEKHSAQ
Procedure, shortened: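 His-tagged human liver FBPase expressed in E. coli BL21(DE3) and purified by Ni affinity. Phosphate released from FBP complexed with ammonium molybdate/malachite green and read at 620 nm against a KH2PO4 standard curve (2−60 μM). Initial rates at saturating substrate, fixed effector and varied inhibitor fitted to the Hill equation for IC50.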

Homo sapiens [3] = organism: Homo sapiens; test: Selectivity ratio of IC50 for human FBPase to IC50 for recombinant ALDOA (unknown origin)
Procedure, shortened: (§1)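 Aldolase (ALDOA/B/C) IC50 by NADH-coupled assay: enzyme plus serial compound dilutions, 0.41 mM NADH and TPI in 0.1 M Tris pH 7.4/0.2 M K-acetate, 3 min at 37 °C. Started with FBP and […], A340 read every 30 s for 6 min. Ratios against the FBPase IC50 from malachite green phosphate assay (620 nm).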

Homo sapiens [4] = organism: Homo sapiens; test: Selectivity ratio of IC50 for human FBPase to IC50 for recombinant ALDOB (unknown origin); procedure, shortened: as §1
Homo sapiens [5] = organism: Homo sapiens; test: Selectivity ratio of IC50 for human FBPase to IC50 for recombinant ALDOC (unknown origin); procedure, shortened: as §1
Homo sapiens [6] = organism: Homo sapiens; test: Selectivity ratio of IC50 for human FBPase to IC50 for human GAPDH
Procedure, shortened: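 Recombinant human GAPDH (His-tag, E. coli; 0.1 mg/mL final) preincubated 30 min with compound in 10 mM sodium pyrophosphate pH 8.5 at 37 °C. Started with arsenate, 4 mM NAD+ and 12 mM G3P; A340 at 4 min. Ratio taken against FBPase IC50 from the malachite green phosphate-release assay.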

[7] = biological target: Tyrosine-protein kinase BTK (Homo sapiens) (UniProt Q06187); test: Inhibition of BTK (unknown origin) at 300 uM measured after 40 mins in presence of ATP by luminescence assay relative to control
Chain of Tyrosine-protein kinase BTK (Homo sapiens) (Q06187 whole entry): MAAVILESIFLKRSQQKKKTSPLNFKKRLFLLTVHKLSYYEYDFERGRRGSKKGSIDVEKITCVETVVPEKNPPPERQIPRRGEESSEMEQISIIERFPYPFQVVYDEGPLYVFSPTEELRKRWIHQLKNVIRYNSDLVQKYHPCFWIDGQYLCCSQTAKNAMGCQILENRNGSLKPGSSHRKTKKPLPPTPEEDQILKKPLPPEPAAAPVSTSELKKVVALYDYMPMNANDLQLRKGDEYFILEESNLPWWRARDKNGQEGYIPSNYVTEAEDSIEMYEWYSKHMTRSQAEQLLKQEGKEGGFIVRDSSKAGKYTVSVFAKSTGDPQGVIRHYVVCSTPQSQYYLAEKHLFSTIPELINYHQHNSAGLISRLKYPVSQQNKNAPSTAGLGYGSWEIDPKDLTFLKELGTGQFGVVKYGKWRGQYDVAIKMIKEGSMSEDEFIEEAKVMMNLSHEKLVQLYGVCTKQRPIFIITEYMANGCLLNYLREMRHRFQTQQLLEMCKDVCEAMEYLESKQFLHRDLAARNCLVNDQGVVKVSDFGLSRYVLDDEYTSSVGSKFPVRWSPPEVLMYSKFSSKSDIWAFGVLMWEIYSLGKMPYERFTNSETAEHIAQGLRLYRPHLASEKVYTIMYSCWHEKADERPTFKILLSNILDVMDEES
Procedure, shortened: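 Kinase reaction (50 μL): 40 mM Tris pH 7.4, 10 mM MgCl2, 0.1 mg/mL BSA, 1 mM DTT, 10 μM ATP, kinase and substrate, with 1% final DMSO. Run 40 min at 30 °C. Residual ATP read by Kinase-Glo Plus luminescence, inversely related to kinase activity.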

Mus musculus [8] = test: Hypoglycemic activity in ICR mouse assessed as glucose lowering effect at 30 mg/kg, ip measured after 2 to 6 hrs; type: functional, organism-based; details: time 2-6 hrs
Procedure, shortened: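 Fasted (12 h) male ICR mice received one intraperitoneal dose in 10% ricinus oil/water vehicle; metformin 250 mg/kg served as control. Food was withheld. Tail blood glucose was read by glucometer at 0, 1, 2, 4 and 6 h.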

Mus musculus [9] = test: Hypoglycemic activity in 12 hrs fasted ICR mouse assessed as reduction in blood glucose AUC (0 to 6 hrs) at 30 mg/kg, ip measured after 6 hrs; type: functional; set-up: scale not given: the % may be the effect or the level left
Procedure, shortened: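 Male ICR mice (n = 4 per group), fasted 12 h with food withheld throughout. Single ip dose in 10% ricinus oil in water; vehicle and metformin 250 mg/kg as controls. Tail-vein glucose by glucometer at 0, 1, 2, 4 and 6 h; AUC over 0−6 h calculated.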

Hepatocyte = test: Cytotoxicity in ICR mouse serum starved primary hepatocytes assessed as reduction in cell viability at 50 to 300 uM; type: toxicity, cell-based; details: dose 50-300 µM

With `O=C(NCc1ccccc1)N1C(=O)c2ccccc2S1(=O)=O` the half-life [1] was > 167 h, the IC50 [2] was 3.4 µM and the Ratio IC50 (Homo sapiens [3]) was > 25. The Ratio IC50 (Homo sapiens [4]) was > 25, the Ratio IC50 (Homo sapiens [5]) was > 25 and the Ratio IC50 (Homo sapiens [6]) was > 25. The inhibition [7] was < 50%, the Activity (Mus musculus [8]) was “Active” and the Activity (Mus musculus [9]) was 42.4%. The Activity (Hepatocyte) was “Non-Toxic”.
